Common to all, as to format: ADME, organism-based
The nature of data set [1]: Tmax in Sprague-Dawley rat at 50 mg/kg, po after 0.5 to 24 hrs by LC-MS/MS analysis. The conditions noted are these: in vivo.
The nature of data set [2]: Volume of distribution at steady state in Sprague-Dawley rat at 10 mg/kg, iv after 5 mins to 24 hrs by LC-MS/MS analysis. The note with it: in vivo, read-out: Vdss. The procedure, abridged:
(§1)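 Male SD rats, n=5 per group, single iv bolus: 5 mg/kg in 5% DMSO/5% Tween-80 in saline, or 10 mg/kg tartrate salt in water. Plasma sampled predose and at 5, 15, 30 min and 1, 3, 5, 7, 24 h. Drug measured by LC-MS. Parameters by noncompartmental analysis of mean concentrations.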

Data set [3] can be described thus: AUC (0 to 24 hrs) in Sprague-Dawley rat at 50 mg/kg, po after 0.5 to 24 hrs by LC-MS/MS analysis. The arrangement: time < 24 hr, dose 50 mg/kg, route oral. The conditions noted are these: in vivo.
Data set [4] can be described thus: Cmax in Sprague-Dawley rat at 50 mg/kg, po after 0.5 to 24 hrs by LC-MS/MS analysis. The conditions noted are these: in vivo. The arrangement: dose 50 mg/kg, route oral.
Data set [5] is described as follows: AUC (0 to 24 hrs) in Sprague-Dawley rat at 10 mg/kg, iv after 5 mins to 24 hrs by LC-MS/MS analysis. Also on record: time < 24 hr, dose 10 mg/kg, route intravenous. The conditions noted are these: in vivo. The essentials: as §1

The structures appear in SMILES notation.

`CCN(CC)CCN(Cc1ccc(-c2ccc(C(F)(F)F)cc2)cc1)C(=O)Cn1c(SCc2ccc(F)cc2)nc(=O)c2c1CCC2` [DARAPLADIB]: the Tmax in data set [1] turned out to be 4.2 h. The Vd in data set [2] stood at 34.4 L/kg. Further, the AUC(0-t) at 24 h in data set [3] was found to be 1300 ng·h/mL; in data set [5], 1200 ng·h/mL. In data set [4], the Cmax was found to be 115 ng/mL.

By Tmax is commonly meant the time from dosing to the highest level. The term AUC(0-t) denotes the area under the concentration-time curve up to a stated or last time point. A higher AUC(0-t) goes with high exposure. A word on the Cmax: it is the maximum level reached in the sampled fluid or tissue.

The values above are taken from ChEMBL document CHEMBL3792272, “Discovery of Potent and Orally Active Lipoprotein-Associated Phospholipase A2 (Lp-PLA2) Inhibitors as a Potential Therapy for Diabetic Macular Edema” (J Med Chem, 2016).
